These results are taken from ChEMBL document CHEMBL3272222, “Heterocyclic and piperonylic acid esters of 1-methyl-4-piperidinol as analgesics” (J Med Chem, 1977).

For series [1], the target named is Opioid receptor (Rattus norvegicus) (UniProt P33533+P34975+P33535). The note with it: Brain.
In series [2] the test system is Mus musculus. Nature of the series: Analgesic activity in sc dosed mouse by hot-plate assay. The class given is functional. An outline of the steps: (§1)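 Mice dosed subcutaneously with compounds as water-soluble salts. ED50 in mg/kg, with 95% confidence limits from probit analysis. Overt toxicity was also noted at the doses given.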
Series [3] concerns Mus musculus. Nature of the series: Analgesic activity in sc dosed mouse by Nilsen method. The class given is functional. The gist of the method:
as §1

Series [4] deals with Mus musculus. Briefly: Toxicity in mouse at 40 mg/kg, sc. The series is classed as organism-based. Set-up: dose 40 mg/kg, route subcutaneous. The conditions noted are these: in vivo. The gist of the method: (§2)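 Toxic signs were recorded in mice during analgesic testing after subcutaneous doses of the compounds, given as water-soluble salts.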
Series [5] relates to Mus musculus. Briefly: Toxicity in mouse at 50 mg/kg, sc. The series is classed as organism-based. On the set-up: dose 50 mg/kg, route subcutaneous. The note with it: in vivo. The gist of the method:
as §2

In series [6] the test system is Mus musculus. Briefly: Analgesic activity in mouse at 20 mg/kg, sc by hot-plate assay. Set-up: dose 20 mg/kg. The series is classed as functional, organism-based. The gist of the method:
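Mouse hot-plate analgesia test. Compounds were given subcutaneously as water-soluble salts. ED50 values carry 95% confidence limits from probit analysis.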
For orientation: In hot-plate and tail-flick tests a longer latency is read as antinociception.

The test system of series [7] is Mus musculus. Nature of the series: Toxicity in mouse at 20 mg/kg, sc. The class given is organism-based. On the set-up: dose 20 mg/kg, route subcutaneous. The conditions noted are these: in vivo. The gist of the method:
as §2

In series [8] the test system is Mus musculus. Nature of the series: Analgesic activity in sc dosed mouse by tail-flick assay. The class given is functional.
For series [9], the system named is Mus musculus. Nature of the series: Analgesic activity in mouse assessed as inhibition of p-phenylquinone-induced abdominal-stretching at 10 mg/kg, sc. The class given is functional, organism-based. On the set-up: dose 10 mg/kg. An outline of the steps:
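Mice were dosed subcutaneously with test compounds as water-soluble salts and then run in the tail-flick assay and in the p-phenylquinone-induced abdominal-stretching (PPQ) assay.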

Series [10] concerns Mus musculus. Nature of the series: Analgesic activity in mouse at 10 mg/kg, sc by tail-flick assay. The class given is functional, organism-based. Set-up: dose 10 mg/kg.
Series [11] deals with Mus musculus. Briefly: Analgesic activity in sc dosed mouse assessed as inhibition of p-phenylquinone-induced abdominal-stretching. The class given is functional.
The test system of series [12] is Rhesus monkey. Nature of the series: Toxicity in monkey assessed as increase in severity of abstinence signs at 6 mg/kg administered as single dose. The series is classed as organism-based, Macaca mulatta. The conditions noted are these: in vivo. On the set-up: dose 6 mg/kg. The gist of the method:
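Rhesus monkeys were used in single-dose suppression tests for physical dependence. The compound was given at 6.0 mg/kg and the severity of abstinence signs was scored.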

For series [13], the system named is Mus musculus. Briefly: Toxicity in mouse at 30 mg/kg, sc. The series is classed as organism-based. Set-up: dose 30 mg/kg, route subcutaneous. The conditions noted are these: in vivo. An outline of the steps: as §2
The test system of series [14] is Rhesus monkey. Nature of the series: Toxicity in monkey assessed as piloerection at 12 mg/kg administered as single dose. The class given is organism-based, Macaca mulatta. The conditions noted are these: in vivo. Set-up: dose 12 mg/kg.
The test system of series [15] is Rhesus monkey. Briefly: Toxicity in monkey assessed as retching at 12 mg/kg administered as single dose. The series is classed as organism-based, Macaca mulatta. On the set-up: dose 12 mg/kg. The conditions noted are these: in vivo.
Series [16] deals with Rhesus monkey. Nature of the series: Toxicity in nonwithdrawn monkey assessed as mild abstinence signs at 6 mg/kg administered as single dose. The series is classed as organism-based, Macaca mulatta. Set-up: dose 6 mg/kg. The conditions noted are these: in vivo.
Series [17] relates to Rhesus monkey. Nature of the series: Toxicity in monkey assessed as increased respiration at 12 mg/kg administered as single dose. The note with it: in vivo. The series is classed as organism-based, Macaca mulatta. On the set-up: dose 12 mg/kg.
Series [18] deals with Rhesus monkey. Nature of the series: Toxicity in monkey assessed as morphine-like dependence liability. The class given is organism-based, Macaca mulatta. The conditions noted are these: in vivo. The gist of the method:
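Physical dependence liability of the morphine type was assessed in Rhesus monkeys.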

Series [19] has as its system Rhesus monkey. Briefly: Toxicity in nonwithdrawn monkey assessed as mild CNS depression at 6 mg/kg administered as single dose. The class given is organism-based, Macaca mulatta. Set-up: dose 6 mg/kg. The conditions noted are these: in vivo.
Series [20] relates to Rhesus monkey. Briefly: Toxicity in monkey assessed as tremors at 12 mg/kg administered as single dose. The series is classed as organism-based, Macaca mulatta. On the set-up: dose 12 mg/kg. The note with it: in vivo.
Series [21] deals with Mus musculus. Briefly: Toxicity in mouse at 60 mg/kg, sc. The series is classed as organism-based. On the set-up: dose 60 mg/kg, route subcutaneous. The conditions noted are these: in vivo. An outline of the steps:
as §2

SMILES strings stand for the structures. Calls of active or inactive are those of the source. The calls are words filed in the database; no cut-off is given here. Where only a bound is given, the exact number is not on record here.

Opioid receptor (Rattus norvegicus), sequence (P33533 whole entry, looked up): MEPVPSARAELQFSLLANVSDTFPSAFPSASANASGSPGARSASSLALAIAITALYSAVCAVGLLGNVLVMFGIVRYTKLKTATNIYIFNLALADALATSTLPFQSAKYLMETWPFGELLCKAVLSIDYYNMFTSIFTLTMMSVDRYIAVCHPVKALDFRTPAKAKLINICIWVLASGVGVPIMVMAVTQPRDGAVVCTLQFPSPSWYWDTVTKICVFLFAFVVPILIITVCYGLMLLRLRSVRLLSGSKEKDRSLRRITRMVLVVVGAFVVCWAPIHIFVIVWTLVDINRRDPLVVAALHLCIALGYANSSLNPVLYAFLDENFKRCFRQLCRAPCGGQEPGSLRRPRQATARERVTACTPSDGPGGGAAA
Opioid receptor (Rattus norvegicus), sequence (P33535 whole entry, looked up): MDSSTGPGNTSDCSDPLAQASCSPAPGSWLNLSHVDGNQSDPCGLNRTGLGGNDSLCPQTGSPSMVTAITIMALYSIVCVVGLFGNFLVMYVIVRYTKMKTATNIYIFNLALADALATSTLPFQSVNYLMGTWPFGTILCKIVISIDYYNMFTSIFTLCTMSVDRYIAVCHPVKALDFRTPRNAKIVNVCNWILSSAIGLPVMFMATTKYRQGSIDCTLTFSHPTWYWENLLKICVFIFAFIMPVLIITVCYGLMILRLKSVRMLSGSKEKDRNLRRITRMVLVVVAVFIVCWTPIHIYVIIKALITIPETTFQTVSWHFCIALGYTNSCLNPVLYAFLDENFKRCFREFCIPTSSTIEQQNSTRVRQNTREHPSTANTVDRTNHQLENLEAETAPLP
Opioid receptor (Rattus norvegicus), sequence (P34975 whole entry, looked up): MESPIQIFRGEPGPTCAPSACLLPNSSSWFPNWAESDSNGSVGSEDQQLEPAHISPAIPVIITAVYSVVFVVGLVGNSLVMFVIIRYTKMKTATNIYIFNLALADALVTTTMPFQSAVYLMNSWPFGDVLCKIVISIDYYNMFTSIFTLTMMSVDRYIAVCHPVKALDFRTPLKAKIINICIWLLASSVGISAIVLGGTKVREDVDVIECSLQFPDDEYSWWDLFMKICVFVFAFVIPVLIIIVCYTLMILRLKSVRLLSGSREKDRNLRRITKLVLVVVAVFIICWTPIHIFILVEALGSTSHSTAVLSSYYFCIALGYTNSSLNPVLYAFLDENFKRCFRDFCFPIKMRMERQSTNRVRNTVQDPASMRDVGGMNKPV

The molecule `CCOC(=O)C1(c2ccccc2)CCN(C)CC1` gave an ED50 in [1] of 0.7 µM.
`CN1CCC(OC(=O)C2c3ccccc3Oc3ccccc32)CC1.Cl` came in with an ED50 in the series with Mus musculus [2] of 35 mg/kg.
As for `CN1CCCC(COC(=O)c2ccc3c(c2)OCO3)C1.Cl` (stereo not given), the ED50 in the series on Mus musculus [2] was 22.7 mg/kg.
On the same count and under the same terms, as for `Cc1ccc(C(=O)OC2CCN(C)CC2)s1`, the entry is “inactive”.
Turning to `CN1CCC(OC(=O)c2ccc3ncccc3c2)CC1.Cl`, the ED50 in series [1] is > 100 µM; in the series with Mus musculus [2] it was 9.3 mg/kg; in the series with Mus musculus [3], 29.7 mg/kg. Also, the Activity entry in the series on Mus musculus [4] is “Non-toxic”; with Mus musculus [5], “Toxic”.
As to `Cc1c(C(=O)OC2CCN(C)CC2)c(C)n(C)c1C`, the outcome in the series on Mus musculus [6] was Active.
As for `CN1CCC(OC(=O)c2ccco2)CC1.O=C(O)/C=C\C(=O)O`, the ED50 with Mus musculus [2] was 12.5 mg/kg. The Activity result with Mus musculus [5] was “Non-toxic”.
Take `CN1CCC(OC(=O)c2ccc(Br)o2)CC1.Cl`: the ED50 in the series with Mus musculus [2] was 17.7 mg/kg.
`CN1CCC(OC(=O)c2cccs2)CC1.Cl`: the ED50 was > 100 µM in series [1] and 13.3 mg/kg in the series with Mus musculus [2]. Also, the ED50 entry with Mus musculus [3] is “inactive”. For the same molecule, the Activity entry in the series with Mus musculus [4] is reported as “Non-toxic”.
In turn, `CN1CCC(OC(=O)c2ccoc2)CC1.O=C(O)/C=C\C(=O)O` gave an ED50 with Mus musculus [2] of 27.9 mg/kg.
Still for that read-out and setting: as for `CN1CCC(OC(=O)c2ccncc2)CC1.O=C(O)/C=C\C(=O)O`, the figure is 44.2 mg/kg.
With `Cc1[nH]c(C)c(C(=O)OC2CCN(C)CC2)c1C`, the Activity entry in the series on Mus musculus [7] is reported as “Non-toxic”. Moreover, the ED50 was 1 µM in [1], 15.1 mg/kg in the series on Mus musculus [8] and 15.1 mg/kg in the series on Mus musculus [11]. The result in the series on Mus musculus [9] and with Mus musculus [10] was Active.
Consider `CN1CCC(OC(=O)c2ccc3c(c2)OCO3)CC1.Cl`, for which, in [1], the ED50 is 30 µM. The Activity entry in the series with Rhesus monkey [12] was “Toxic”; in the series on Mus musculus [13] it was “Non-toxic”; in the series on Rhesus monkey [14] it was “Toxic”; in the series on Rhesus monkey [15] it was “Toxic”; in the series on Rhesus monkey [16], “Toxic”; with Rhesus monkey [17], “Toxic”. The values for the Activity result in the series on Rhesus monkey [18], in the series on Rhesus monkey [19] and in the series on Rhesus monkey [20] were “Non-toxic”, “Toxic” and “Toxic”, respectively.
As for `Cc1ccc(C(=O)OC2CCN(C)CC2)cc1C`, the result in the series on Mus musculus [6] was Active.
On to `Cc1[nH]c(C)c(C(=O)OC2CCCN(C)C2)c1C` (stereo not given), for which the ED50 entry in the series with Mus musculus [2] is “inactive”.
On to `CN1CCC(OC(=O)c2cnc3ccccc3c2)CC1.Cl`, for which, in the series on Mus musculus [2], the ED50 is 11.2 mg/kg. Also, the Activity result in the series with Mus musculus [21] is “Non-toxic”.
`CN1CCC(OC(=O)c2cnc3ccccc3n2)CC1`: the ED50 result in the series with Mus musculus [2] is “inactive”.
